According to ChEMBL document CHEMBL3734738, “A structure-activity relationship of non-peptide macrocyclic histone deacetylase inhibitors and their anti-proliferative and anti-inflammatory activities” (Bioorg Med Chem, 2015):

Key:
Histone deacetylase 1 = Histone deacetylase 1 (Homo sapiens, UniProt Q13547); experiment: Inhibition of recombinant HDAC1 (unknown origin) expressed in Escherichia coli BL21(DE3) after 60 mins using trichostatin A by label-free mass spectrometry-based SAMDI assay
[1] = molecular target: T1, Protein deacetylase HDAC6 (Homo sapiens, UniProt Q9UBN7); experiment: Inhibition of recombinant HDAC6 (unknown origin) expressed in Escherichia coli BL21(DE3) after 60 mins using trichostatin A by label-free mass spectrometry-based SAMDI assay
T1 sequence (Q9UBN7 whole entry): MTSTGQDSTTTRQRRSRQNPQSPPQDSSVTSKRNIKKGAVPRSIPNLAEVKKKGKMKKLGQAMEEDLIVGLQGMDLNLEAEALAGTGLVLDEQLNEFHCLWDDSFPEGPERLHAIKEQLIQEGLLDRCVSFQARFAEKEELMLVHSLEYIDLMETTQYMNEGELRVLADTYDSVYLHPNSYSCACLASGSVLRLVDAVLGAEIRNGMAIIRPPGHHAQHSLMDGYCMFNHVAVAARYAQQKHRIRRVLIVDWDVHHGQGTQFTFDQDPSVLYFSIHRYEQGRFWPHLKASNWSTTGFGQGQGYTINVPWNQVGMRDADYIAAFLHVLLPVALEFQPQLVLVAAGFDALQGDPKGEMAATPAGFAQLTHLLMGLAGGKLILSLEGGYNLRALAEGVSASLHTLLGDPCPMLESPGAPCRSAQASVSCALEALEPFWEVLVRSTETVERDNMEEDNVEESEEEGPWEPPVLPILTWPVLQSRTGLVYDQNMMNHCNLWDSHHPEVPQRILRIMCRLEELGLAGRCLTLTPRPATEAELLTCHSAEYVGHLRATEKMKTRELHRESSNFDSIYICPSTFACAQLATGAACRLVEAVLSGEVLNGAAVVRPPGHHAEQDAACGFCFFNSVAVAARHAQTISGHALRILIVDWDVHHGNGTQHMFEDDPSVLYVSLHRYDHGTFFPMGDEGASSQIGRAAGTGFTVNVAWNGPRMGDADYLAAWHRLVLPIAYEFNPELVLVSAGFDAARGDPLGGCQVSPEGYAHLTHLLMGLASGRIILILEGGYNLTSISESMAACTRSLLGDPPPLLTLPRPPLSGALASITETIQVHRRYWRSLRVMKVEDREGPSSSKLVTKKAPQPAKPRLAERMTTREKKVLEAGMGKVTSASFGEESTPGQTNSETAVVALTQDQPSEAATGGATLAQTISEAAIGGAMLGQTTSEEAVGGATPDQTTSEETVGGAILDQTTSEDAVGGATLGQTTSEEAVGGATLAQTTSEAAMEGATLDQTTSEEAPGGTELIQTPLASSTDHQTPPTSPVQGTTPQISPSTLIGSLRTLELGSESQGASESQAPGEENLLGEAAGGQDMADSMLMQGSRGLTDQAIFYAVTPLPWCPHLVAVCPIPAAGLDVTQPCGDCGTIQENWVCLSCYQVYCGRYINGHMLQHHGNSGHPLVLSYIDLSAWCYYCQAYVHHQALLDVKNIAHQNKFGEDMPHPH

Histone deacetylase 8 = molecular target: T2, Histone deacetylase 8 (Homo sapiens, UniProt Q9BY41); experiment: Inhibition of recombinant HDAC8 (unknown origin) expressed in Escherichia coli BL21(DE3) after 60 mins using trichostatin A by label-free mass spectrometry-based SAMDI assay
T2 sequence (Q9BY41 whole entry): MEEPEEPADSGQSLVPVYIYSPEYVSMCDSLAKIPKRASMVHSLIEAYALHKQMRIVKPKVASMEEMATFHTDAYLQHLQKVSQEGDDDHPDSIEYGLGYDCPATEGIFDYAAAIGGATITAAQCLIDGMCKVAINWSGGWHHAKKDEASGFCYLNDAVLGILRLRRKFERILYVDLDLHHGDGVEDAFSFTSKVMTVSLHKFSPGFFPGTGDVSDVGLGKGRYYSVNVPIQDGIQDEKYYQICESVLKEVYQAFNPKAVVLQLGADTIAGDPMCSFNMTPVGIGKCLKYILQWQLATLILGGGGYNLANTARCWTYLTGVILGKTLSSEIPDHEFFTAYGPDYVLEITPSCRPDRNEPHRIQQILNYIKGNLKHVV

A549 = experiment: Cytotoxicity against human A549 cells after 72 hrs by MTS assay; format: functional, cell-based
In short: (§1)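 Cells kept in DMEM with 10% FBS and 1% penicillin-streptomycin, seeded in 96-well plates for 24 h, then exposed to a range of drug concentrations for 72 h at 0.1% DMSO; viability read by MTS assay per manufacturer's protocol.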

MCF7 = experiment: Cytotoxicity against human MCF7 cells after 72 hrs by MTS assay; format: functional, cell-based; in short: as §1
[2] = Inhibition of NTHi-induced NF-kappaB activation in human BEAS-2B cells treated 1 hr before NTHi stimulation measured after 5 hrs by luciferase assay; format: cell-based
Homo sapiens = species on record: Homo sapiens; conditions: at 1 µM
Vero = experiment: Cytotoxicity against African green monkey Vero cells after 72 hrs by MTS assay; format: cell-based; conditions: Chlorocebus sabaeus; in short: as §1
[3] = Homo sapiens, A549, 72 h, read-out: IC50
[4] = Homo sapiens, MCF7, 72 h, read-out: IC50
[5] = Homo sapiens, BEAS-2B, read-out: IC50

Histone deacetylase 1, sequence (Q13547 whole entry): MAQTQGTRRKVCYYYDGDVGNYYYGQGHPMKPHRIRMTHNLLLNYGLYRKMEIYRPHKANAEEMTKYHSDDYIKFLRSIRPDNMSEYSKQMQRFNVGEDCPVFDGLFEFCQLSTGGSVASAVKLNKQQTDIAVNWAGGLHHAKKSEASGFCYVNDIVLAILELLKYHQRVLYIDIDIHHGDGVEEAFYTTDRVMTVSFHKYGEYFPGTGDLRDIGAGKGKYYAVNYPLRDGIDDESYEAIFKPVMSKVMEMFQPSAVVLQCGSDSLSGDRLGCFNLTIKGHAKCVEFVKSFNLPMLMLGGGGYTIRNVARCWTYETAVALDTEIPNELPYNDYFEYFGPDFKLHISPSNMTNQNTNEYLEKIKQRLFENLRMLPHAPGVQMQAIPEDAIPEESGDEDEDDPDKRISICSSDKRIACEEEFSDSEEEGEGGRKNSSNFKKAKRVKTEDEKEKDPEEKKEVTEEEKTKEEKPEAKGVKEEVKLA

CC[C@H]1OC(=O)[C@H](C)C(=O)[C@H](C)[C@@H](O[C@@H]2O[C@H](C)C[C@H](N(C)Cc3cccc(-c4cn(CCCCCC(=O)NO)nn4)c3)[C@H]2O)[C@@](C)(OC)C[C@@H](C)C2=NCCN3C(=O)O[C@@]1(C)[C@H]3[C@H]2C
IC50 (Histone deacetylase 1): 109 nM
IC50 [1]: 17.5 nM
IC50 (Histone deacetylase 8): 3230 nM
IC50 (A549; a549): Not Active
IC50 (MCF7; mcf7): Not Active
IC50 [2]: Not Active
Imax (Homo sapiens): 71%

CC[C@@H]1OC(=O)[C@@H](C)[C@H](O[C@H]2C[C@@](C)(OC)[C@@H](O)[C@H](C)O2)[C@H](C)[C@H](O[C@@H]2O[C@H](C)C[C@H](N(C)Cc3ccc(-c4cn(CCCCCCC(=O)NO)nn4)cc3)[C@H]2O)[C@@](C)(OC)C[C@H](C)C(=O)[C@@H](C)[C@@H](O)[C@@]1(C)O (stereo in doubt)
IC50 (Histone deacetylase 1): 207 nM
IC50 [1]: 6.67 nM
IC50 (Histone deacetylase 8): 713 nM
IC50 (A549; [3]): 2290 nM
IC50 (MCF7; [4]): 2860 nM
IC50 (Vero): 4900 nM
IC50 [2, 5]: 243 nM
Imax (Homo sapiens): 35.9%

CC[C@H]1OC(=O)[C@@H](C)[C@H](O[C@H]2C[C@@](C)(OC)[C@@H](O)[C@H](C)O2)[C@H](C)[C@H](O[C@H]2O[C@@H](C)C[C@@H](N(C)Cc3ccc(-c4cn(CCCC(=O)NO)nn4)cc3)[C@@H]2O)[C@@](C)(O)C[C@H](C)CN(C)[C@@H](C)[C@H](O)[C@@]1(C)O
IC50 (Histone deacetylase 1): > 10000 nM
IC50 [1]: 106 nM
IC50 (Histone deacetylase 8): > 10000 nM
IC50 (A549; a549): Not Active
IC50 (MCF7; mcf7): Not Active

CC[C@H]1OC(=O)[C@@H](C)[C@H](O[C@H]2C[C@@](C)(OC)[C@](O)(CN(C)Cc3ccc(-c4cn(CCCCCCC(=O)NO)nn4)cc3)[C@H](C)O2)[C@H](C)[C@H](O[C@H]2O[C@@H](C)C[C@@H](N(C)C)[C@@H]2O)[C@@](C)(O)C[C@H](C)CN(C)[C@@H](C)[C@H](O)[C@@]1(C)O
IC50 (Histone deacetylase 1): 50.4 nM
IC50 [1]: 31.3 nM
IC50 (Histone deacetylase 8): 817 nM
IC50 (A549; a549): Not Active
IC50 (MCF7; mcf7): Not Active

CC[C@H]1OC(=O)[C@H](C)[C@@H](O[C@@H]2C[C@](C)(OC)[C@H](O)[C@@H](C)O2)[C@@H](C)[C@@H](O[C@H]2O[C@@H](C)C[C@@H](N(C)Cc3ccc(-c4cn(CCCCCC(=O)NO)nn4)cc3)[C@@H]2O)[C@](C)(OC)C[C@@H](C)C(=O)[C@H](C)[C@H](O)[C@]1(C)O (stereo in doubt)
IC50 (Histone deacetylase 1): 533 nM
IC50 [1]: 3.61 nM
IC50 (Histone deacetylase 8): 1180 nM
IC50 [2, 5]: 785 nM
Imax (Homo sapiens): 45.1%

CC[C@@H]1OC(=O)[C@@H](C)[C@H](O[C@@H]2C[C@](C)(OC)[C@@](O)(CN(C)C)[C@@H](C)O2)[C@H](C)[C@H](O[C@@H]2O[C@H](C)C[C@H](N(C)Cc3ccc(-c4cn(CCCCCCC(=O)NO)nn4)cc3)[C@H]2O)[C@@](C)(OC)C[C@H](C)C(=O)[C@@H](C)[C@@H](O)[C@@]1(C)O
IC50 (Histone deacetylase 1): 33.3 nM
IC50 [1]: 31.4 nM
IC50 (Histone deacetylase 8): 2210 nM
IC50 (A549; [3]): 3580 nM
IC50 (MCF7; [4]): 1430 nM
IC50 (Vero): 2080 nM
IC50 [2, 5]: 260 nM
Imax (Homo sapiens): 33.4%

CC[C@@H]1OC(=O)[C@H](C)[C@@H](O[C@@H]2C[C@](C)(OC)[C@H](O)[C@@H](C)O2)[C@@H](C)[C@@H](O[C@@H]2O[C@H](C)C[C@H](N(C)Cc3cccc(-c4cn(CCCCCCC(=O)NO)nn4)c3)[C@H]2O)[C@](C)(O)C[C@@H](C)CN(C)[C@H](C)[C@@H](O)[C@]1(C)O
IC50 (Histone deacetylase 1): 101 nM
IC50 [1]: 41 nM
IC50 (Histone deacetylase 8): 1440 nM
IC50 (A549; [3]): 4090 nM
IC50 (MCF7; [4]): 2370 nM
IC50 (Vero): 8350 nM
IC50 [2, 5]: 609 nM
Imax (Homo sapiens): 43.3%

CC[C@@H]1OC(=O)[C@@H](C)[C@H](O[C@H]2C[C@@](C)(OC)[C@@H](O)[C@H](C)O2)[C@@H](C)[C@H](O[C@H]2O[C@@H](C)C[C@@H](N(C)C)[C@@H]2O)[C@](C)(O)C[C@H](C)CN(Cc2ccc(-c3cn(CCCCC(=O)NO)nn3)cc2)[C@H](C)[C@H](O)[C@@]1(C)O
IC50 (Histone deacetylase 1): 2550 nM
IC50 [1]: 24.5 nM
IC50 (Histone deacetylase 8): > 10000 nM
IC50 (A549; a549): Not Active
IC50 (MCF7; mcf7): Not Active

CC[C@@H]1OC(=O)[C@H](C)[C@@H](O[C@@H]2C[C@](C)(OC)[C@@](O)(CN(C)Cc3ccc(-c4cn(CCCCCC(=O)NO)nn4)cc3)[C@@H](C)O2)[C@@H](C)[C@@H](O[C@@H]2O[C@H](C)C[C@H](N(C)C)[C@H]2O)[C@](C)(O)C[C@@H](C)CN(C)[C@H](C)[C@@H](O)[C@]1(C)O
IC50 (Histone deacetylase 1): 203 nM
IC50 [1]: 31.9 nM
IC50 (Histone deacetylase 8): 786 nM
IC50 [2, 5]: 368 nM
Imax (Homo sapiens): 46.1%

CC[C@H]1OC(=O)[C@@H](C)[C@H](O[C@H]2C[C@@](C)(OC)[C@@H](O)[C@H](C)O2)[C@H](C)[C@H](O[C@H]2O[C@@H](C)C[C@@H](N(C)Cc3ccc(-c4cn(CCCCCCC(=O)NO)nn4)cc3)[C@@H]2O)[C@@](C)(O)C[C@H](C)CN(C)[C@@H](C)[C@H](O)[C@@]1(C)O (stereo in doubt)
IC50 (Histone deacetylase 1): 68.6 nM
IC50 [1]: 7.29 nM
IC50 (Histone deacetylase 8): 314 nM
IC50 (A549; [3]): 2320 nM
IC50 (MCF7; [4]): 4080 nM
IC50 (Vero): 5900 nM
IC50 [2, 5]: 280 nM
Imax (Homo sapiens): 41.4%

CC[C@H]1OC(=O)[C@H](C)[C@@H](O[C@@H]2C[C@](C)(OC)[C@@](O)(CN(C)Cc3ccc(-c4cn(CCCCCC(=O)NO)nn4)cc3)[C@@H](C)O2)[C@@H](C)[C@@H](O[C@H]2O[C@@H](C)C[C@@H](N(C)C)[C@@H]2O)[C@](C)(OC)C[C@@H](C)C(=O)[C@H](C)[C@H](O)[C@]1(C)O
IC50 (Histone deacetylase 1): 652 nM
IC50 [1]: 5.89 nM
IC50 (Histone deacetylase 8): 985 nM
IC50 [2, 5]: 785 nM
Imax (Homo sapiens): 50.7%

CC[C@H]1OC(=O)[C@@H](C)[C@H](O[C@H]2C[C@@](C)(OC)[C@](O)(CN(C)C)[C@H](C)O2)[C@H](C)[C@H](O[C@H]2O[C@@H](C)C[C@@H](N(C)Cc3ccc(-c4cn(CCCCCCC(=O)NO)nn4)cc3)[C@@H]2O)[C@@](C)(O)C[C@H](C)CN(C)[C@@H](C)[C@H](O)[C@@]1(C)O
IC50 (Histone deacetylase 1): 79.5 nM
IC50 [1]: 18.9 nM
IC50 (Histone deacetylase 8): 749 nM
IC50 (A549; [3]): 6800 nM
IC50 (Vero): 5730 nM
IC50 [2, 5]: 575 nM
Imax (Homo sapiens): 43.4%

CC[C@@H]1OC(=O)[C@H](C)[C@@H](O[C@@H]2C[C@](C)(OC)[C@H](O)[C@@H](C)O2)[C@@H](C)[C@@H](O[C@@H]2O[C@H](C)C[C@H](N(C)Cc3ccccc3-c3cn(CCCCCCC(=O)NO)nn3)[C@H]2O)[C@](C)(O)C[C@@H](C)CN(C)[C@H](C)[C@@H](O)[C@]1(C)O
IC50 (Histone deacetylase 1): 923 nM
IC50 [1]: 30.9 nM
IC50 (Histone deacetylase 8): 1280 nM
IC50 (A549; a549): Not Active
IC50 (MCF7; mcf7): Not Active

CC[C@H]1OC(=O)[C@H](C)C(=O)[C@H](C)[C@@H](O[C@@H]2O[C@H](C)C[C@H](N(C)Cc3ccccc3-c3cn(CCCCCCC(=O)NO)nn3)[C@H]2O)[C@@](C)(OC)C[C@@H](C)C2=NCCN3C(=O)O[C@@]1(C)[C@H]3[C@H]2C
IC50 (Histone deacetylase 1): > 10000 nM
IC50 [1]: 75.4 nM
IC50 (Histone deacetylase 8): 2450 nM
IC50 (A549; a549): Not Active
IC50 (MCF7; mcf7): Not Active
